Measured values published in ChEMBL document CHEMBL1287649, “Synthesis and anti-tubercular and antimicrobial activities of some 2r,4c-diaryl-3-azabicyclo[3.3.1]nonan-9-one N-isonicotinoylhydrazone derivatives” (2010).
In brackets after ≈: the same amount, converted by molar mass. Activity calls are given as the source filed them. No cut-off for these calls is given here.

Key:
Escherichia coli [1] = assay: Antibacterial activity against Escherichia coli NCIM 2345 after 24 hrs by twofold serial dilution method; assay type: functional; conditions: NCIM 2345, 24 h
Outline: (§1)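 Two-fold serial dilution in nutrient broth; compounds from 1 mg mL^-1 DMSO stocks, 0.2 mL into 1.8 mL seeded broth, then six serial dilutions. Inoculum from 24-h nutrient agar cultures grown at 37 ± 1 °C, final 10⁵ cfu mL^-1, pH 7.4 ± 0.2. Incubated at 37 ± 1 °C. MIC read visually after 24 h. Seeded-broth and solvent controls included.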

Pseudomonas aeruginosa [2] = assay: Antibacterial activity against Pseudomonas aeruginosa NCIM 2035 after 24 hrs by twofold serial dilution method; assay type: functional; conditions: NCIM 2035, 24 h; outline: as §1
Bacillus subtilis [3] = assay: Antibacterial activity against Bacillus subtilis NCIM 2439 after 24 hrs by twofold serial dilution method; assay type: functional; conditions: NCIM 2439, 24 h; outline: as §1
Klebsiella pneumoniae [4] = assay: Antibacterial activity against Klebsiella pneumoniae after 24 hrs by twofold serial dilution method; assay type: functional; outline: as §1
Staphylococcus aureus = assay: Antibacterial activity against Staphylococcus aureus NCIM 2492 after 24 hrs by twofold serial dilution method; assay type: functional; conditions: NCIM 2492, 24 h; outline: as §1
Candida albicans [5] = assay: Antifungal activity against Candida albicans-51 NCIM C27 after 72 to 96 hrs by twofold serial dilution method; assay type: functional
Outline: (§2)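 Two-fold serial dilution in Sabouraud dextrose broth; compounds from 1 mg mL^-1 DMSO stocks, 0.2 mL into 1.8 mL seeded broth, then six serial dilutions. Spores from 24-h to 7-day Sabouraud agar slants, final 1.1–1.5 × 10² cfu mL^-1, pH 7.4 ± 0.2. Incubated at 28 ± 1 °C. MIC read visually after 72–96 h. Seeded-broth and solvent controls included.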

Aspergillus niger = assay: Antifungal activity against Aspergillus niger NCIM 590 after 72 to 96 hrs by twofold serial dilution method; assay type: functional; outline: as §2
Candida albicans [6] = assay: Antifungal activity against Candida albicans NCIM C27 after 72 to 96 hrs by twofold serial dilution method; assay type: functional; outline: as §2
Aspergillus flavus [7] = assay: Antifungal activity against Aspergillus flavus NCIM 539 after 72 to 96 hrs by twofold serial dilution method; assay type: functional; outline: as §2
[8] = tested on: Mycobacterium tuberculosis; assay: Antitubercular activity against Mycobacterium tuberculosis H37Rv ATCC 27294 assessed as reduction of relative light unit at 1 ug/ml after 72 hrs by luciferase reporter phage assay relative to control; assay type: functional, H37Rv ATTC 27294; parameters: scale not given: the % may be the effect or the level left
Outline: (§3)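 Luciferase reporter phage assay. Luminescence (RLU) integrated for 10 s on a luminometer, in duplicate per sample and averaged. Percent RLU reduction calculated against untreated control. Run repeated if the control mean RLU was below 1000.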

[9] = tested on: Mycobacterium tuberculosis; assay: Antitubercular activity against Mycobacterium tuberculosis H37Rv ATCC 27294 assessed as reduction of relative light unit at 2 ug/ml after 72 hrs by luciferase reporter phage assay relative to control; assay type: functional, H37Rv ATTC 27294; parameters: scale not given: the % may be the effect or the level left; outline: as §3
Candida albicans [10] = assay: Antifungal activity against Candida albicans-6 NCIM C27 after 72 to 96 hrs by twofold serial dilution method; assay type: functional; outline: as §2
Escherichia coli [11] = assay: Antibacterial activity against Escherichia coli NCIM 2345 at 200 ug/ml after 24 hrs by twofold serial dilution method; assay type: functional, organism-based
Bacillus subtilis [12] = assay: Antibacterial activity against Bacillus subtilis NCIM 2439 at 200 ug/ml after 24 hrs by twofold serial dilution method; assay type: functional, organism-based
Aspergillus flavus [13] = assay: Antifungal activity against Aspergillus flavus NCIM 539 at 200 ug/ml after 72 to 96 hrs by twofold serial dilution method; assay type: functional, organism-based
Candida albicans [14] = assay: Antifungal activity against Candida albicans NCIM C27 at 200 ug/ml after 72 to 96 hrs by twofold serial dilution method; assay type: functional, organism-based
Candida albicans [15] = assay: Antifungal activity against Candida albicans-6 NCIM C27 at 200 ug/ml after 72 to 96 hrs by twofold serial dilution method; assay type: functional, organism-based
Klebsiella pneumoniae [16] = assay: Antibacterial activity against Klebsiella pneumoniae at 200 ug/ml after 24 hrs by twofold serial dilution method; assay type: functional, organism-based
Pseudomonas aeruginosa [17] = assay: Antibacterial activity against Pseudomonas aeruginosa NCIM 2035 at 200 ug/ml after 24 hrs by twofold serial dilution method; assay type: functional, organism-based

| Structure (SMILES) | MIC (Escherichia coli [1]) | MIC (Pseudomonas aeruginosa [2]) | MIC (Bacillus subtilis [3]) | MIC (Klebsiella pneumoniae [4]) | MIC (Staphylococcus aureus) | MIC (Candida albicans [5]) | MIC (Aspergillus niger) | MIC (Candida albicans [6]) | MIC (Aspergillus flavus [7]) | Activity [8] | Activity [9] | MIC (Candida albicans [10]) | Activity (Escherichia coli [11]) | Activity (Bacillus subtilis [12]) | Activity (Aspergillus flavus [13]) | Activity (Candida albicans [14]) | Activity (Candida albicans [15]) | Activity (Klebsiella pneumoniae [16]) | Activity (Pseudomonas aeruginosa [17]) |
| --- | --- | --- | --- | --- | --- | --- | --- | --- | --- | --- | --- | --- | --- | --- | --- | --- | --- | --- | --- |
| CC1(C)S[C@@H]2[C@H](NC(=O)Cc3ccccc3)C(=O)N2[C@H]1C(=O)O [PENICILLIN G] | 50 µg/mL (≈ 150 µM) | 50 µg/mL (≈ 150 µM) | 25 µg/mL (≈ 74.8 µM) | 12.5 µg/mL (≈ 37.4 µM) | 12.5 µg/mL (≈ 37.4 µM) |  |  |  |  |  |  |  |  |  |  |  |  |  |  |
| COc1ccc([C@H]2N[C@@H](c3ccc(OC)cc3)C3CCCC2/C3=N\NC(=O)c2ccncc2)cc1 | 100 µg/mL (≈ 213 µM) |  | 200 µg/mL (≈ 425 µM) | 200 µg/mL (≈ 425 µM) | 100 µg/mL (≈ 213 µM) | 100 µg/mL (≈ 213 µM) | 200 µg/mL (≈ 425 µM) | 200 µg/mL (≈ 425 µM) | 200 µg/mL (≈ 425 µM) | 73.07% | 83.02% | 100 µg/mL (≈ 213 µM) |  |  |  |  |  |  |  |
| C[C@@H]1[C@H](O)[C@@H](C)/C=C/C=C/C=C/C=C/C=C/C=C/C=C/[C@H](O[C@@H]2O[C@H](C)[C@@H](O)[C@H](N)[C@@H]2O)C[C@@H]2O[C@](O)(C[C@@H](O)C[C@@H](O)[C@H](O)CC[C@@H](O)C[C@@H](O)CC(=O)O[C@H]1C)C[C@H](O)[C@H]2C(=O)O [AMPHOTERICIN B] |  |  |  |  |  | 25 µg/mL (≈ 27.1 µM) | 50 µg/mL (≈ 54.1 µM) | 25 µg/mL (≈ 27.1 µM) | 50 µg/mL (≈ 54.1 µM) |  |  | 25 µg/mL (≈ 27.1 µM) |  |  |  |  |  |  |  |
| O=C(N/N=C1\C2CCCC1[C@H](c1ccccc1)N[C@@H]2c1ccccc1)c1ccncc1 |  | 200 µg/mL (≈ 487 µM) |  |  | 100 µg/mL (≈ 244 µM) | 100 µg/mL (≈ 244 µM) | 200 µg/mL (≈ 487 µM) |  |  | 77.76% | 87.9% |  | inactive | inactive | inactive | inactive | inactive | inactive |  |
| O=C(N/N=C1\C2CCCC1[C@H](c1ccc(F)cc1)N[C@@H]2c1ccc(F)cc1)c1ccncc1 | 100 µg/mL (≈ 224 µM) | 100 µg/mL (≈ 224 µM) | 50 µg/mL (≈ 112 µM) |  | 50 µg/mL (≈ 112 µM) | 50 µg/mL (≈ 112 µM) | 100 µg/mL (≈ 224 µM) | 50 µg/mL (≈ 112 µM) | 100 µg/mL (≈ 224 µM) | 76.63% | 86.12% | 50 µg/mL (≈ 112 µM) |  |  |  |  |  | inactive |  |
| COc1cccc([C@H]2N[C@@H](c3cccc(OC)c3)C3CCCC2/C3=N\NC(=O)c2ccncc2)c1 | 200 µg/mL (≈ 425 µM) | 200 µg/mL (≈ 425 µM) | 50 µg/mL (≈ 106 µM) | 100 µg/mL (≈ 213 µM) | 200 µg/mL (≈ 425 µM) | 200 µg/mL (≈ 425 µM) | 100 µg/mL (≈ 213 µM) | 100 µg/mL (≈ 213 µM) | 100 µg/mL (≈ 213 µM) | 77.18% | 87.06% | 200 µg/mL (≈ 425 µM) |  |  |  |  |  |  |  |
| O=C(N/N=C1\C2CCCC1[C@H](c1ccc(Cl)cc1)N[C@@H]2c1ccc(Cl)cc1)c1ccncc1 | 50 µg/mL (≈ 104 µM) | 100 µg/mL (≈ 209 µM) | 100 µg/mL (≈ 209 µM) | 100 µg/mL (≈ 209 µM) | 50 µg/mL (≈ 104 µM) | 50 µg/mL (≈ 104 µM) | 100 µg/mL (≈ 209 µM) | 100 µg/mL (≈ 209 µM) | 200 µg/mL (≈ 417 µM) | 75.61% | 85.22% | 100 µg/mL (≈ 209 µM) |  |  |  |  |  |  | inactive |
| NNC(=O)c1ccncc1 [ISONIAZID] |  |  |  |  |  |  |  |  |  | 98.42% | 98.42% |  |  |  |  |  |  |  |  |
| CN[C@@H]1[C@H](O[C@H]2[C@H](O[C@H]3[C@H](O)[C@@H](O)[C@H](N=C(N)N)[C@@H](O)[C@@H]3N=C(N)N)O[C@@H](C)[C@]2(O)C=O)O[C@@H](CO)[C@H](O)[C@H]1O [STREPTOMYCIN] | 12.5 µg/mL (≈ 21.5 µM) | 25 µg/mL (≈ 43 µM) | 12.5 µg/mL (≈ 21.5 µM) | 50 µg/mL (≈ 86 µM) | 50 µg/mL (≈ 86 µM) |  |  |  |  |  |  |  |  |  |  |  |  |  |  |
| Cc1ccc([C@H]2N[C@@H](c3ccc(C)cc3)C3CCCC2/C3=N\NC(=O)c2ccncc2)cc1 |  | 100 µg/mL (≈ 228 µM) | 200 µg/mL (≈ 456 µM) |  | 200 µg/mL (≈ 456 µM) | 100 µg/mL (≈ 228 µM) | 100 µg/mL (≈ 228 µM) | 100 µg/mL (≈ 228 µM) |  | 72.03% | 82.04% | 200 µg/mL (≈ 456 µM) | inactive |  | inactive |  |  | inactive |  |
| O=C(N/N=C1\C2CCCC1[C@H](c1cccc(Cl)c1)N[C@@H]2c1cccc(Cl)c1)c1ccncc1 | 50 µg/mL (≈ 104 µM) | 100 µg/mL (≈ 209 µM) | 100 µg/mL (≈ 209 µM) | 50 µg/mL (≈ 104 µM) | 100 µg/mL (≈ 209 µM) | 200 µg/mL (≈ 417 µM) | 100 µg/mL (≈ 209 µM) | 200 µg/mL (≈ 417 µM) | 200 µg/mL (≈ 417 µM) | 75.42% | 85.34% | 50 µg/mL (≈ 104 µM) |  |  |  |  |  |  |  |
